From ChEMBL document CHEMBL1152621, “Synthesis and discovery of pyrazole-5-carbohydrazide N-glycosides as inducer of autophagy in A549 lung cancer cells” (Bioorg Med Chem, 2009)
Active and inactive are the calls of the source. No cut-off for these calls is given here.

How the values were obtained:
[1] = tested on: A549; test: Induction of autophagy in human A549 cells assessed as increase in LC3-II protein level at 40 uM after 24 hrs by Western blot; type: functional, cell-based
Summary of the method: (§1)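 A549 treated 24 or 48 h at 20 or 40 µM. Lysis in 0.5% SDS/Tris pH 7.5 buffer with protease inhibitors; Bradford protein; 15% SDS-PAGE, PVDF, milk block; anti-LC3b, anti-p62, anti-β-actin overnight 4 °C, HRP secondaries, chemiluminescence on X-ray film. Levels normalized to β-actin, expressed as percent of control.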

[2] = tested on: A549; test: Induction of necrosis in human A549 cells at 40 uM after 48 hrs assessed as increase in LDH release; type: cell-based; conditions: a549, 48 h
Summary of the method: (§2)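 A549 treated 48 h at 20 or 40 µM, 0.1% DMSO control; culture medium collected and LDH release measured with a commercial lactate dehydrogenase kit; mean ± SE, n = 3.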

[3] = tested on: A549; test: Effect on cell morphology in human A549 cells assessed as induction of vacuolization at 40 uM after 24 hrs by phase contrast microscopy; type: functional, cell-based
Summary of the method: (§3)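 A549 in RPMI 1640 with 10% bovine calf serum, 80 U/ml gentamicin, 37 °C, 5% CO2; seeded at 6250/cm2. Treated with compound or left untreated for 24 or 48 h. Morphology (vacuoles, cell number) photographed at 400× under inverted phase contrast microscope.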

[4] = tested on: A549; test: Induction of autophagy in human A549 cells assessed as decrease in p62 protein level at 40 uM after 24 hrs by Western blot; type: functional, cell-based; summary of the method: as §1
[5] = tested on: A549; test: Effect on cell morphology in human A549 cells assessed as decrease in cell number at 40 uM after 24 hrs by phase contrast microscopy; type: functional, cell-based; summary of the method: as §3
[6] = tested on: A549; test: Induction of autophagy in human A549 cells assessed as decrease in p62 protein level at 40 uM after 48 hrs by Western blot; type: functional, cell-based; summary of the method: as §1
[7] = tested on: A549; test: Induction of autophagy in human A549 cells assessed as increase in LC3-II protein level at 40 uM after 48 hrs by Western blot; type: functional, cell-based; summary of the method: as §1
[8] = tested on: A549; test: Growth inhibition of human A549 cells after 48 hrs by sulforhodamine B assay; type: functional, cell-based; conditions: A549, 48 h
Summary of the method: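 A549 (RPMI 1640, 10% bovine calf serum, seeded 6250/cm2) exposed 24 h after seeding to compound at 10, 20 or 40 µM, 0.1% DMSO control, for 24 or 48 h. TCA fixation 1 h at 4 °C, 0.4% SRB in 1% acetic acid, dye dissolved in 10 mM Tris base pH 10.5, OD 510 nm; mean ± SE, n = 3.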

[9] = tested on: A549; test: Effect on cell morphology in human A549 cells assessed as decrease in cell number at 40 uM after 48 hrs by phase contrast microscopy; type: functional, cell-based; summary of the method: as §3
[10] = tested on: A549; test: Effect on cell morphology in human A549 cells assessed as induction of vacuolization at 40 uM after 48 hrs by phase contrast microscopy; type: functional, cell-based; summary of the method: as §3
[11] = tested on: A549; test: Induction of autophagy in human A549 cells assessed as decrease in p62 protein level at 20 uM after 48 hrs by Western blot; type: functional, cell-based; summary of the method: as §1
[12] = tested on: A549; test: Induction of autophagy in human A549 cells assessed as increase in LC3-II protein level at 20 uM after 24 hrs by Western blot; type: functional, cell-based; summary of the method: as §1
[13] = tested on: A549; test: Induction of autophagy in human A549 cells assessed as increase in LC3-II protein level at 20 uM after 48 hrs by Western blot; type: functional, cell-based; summary of the method: as §1
[14] = tested on: A549; test: Effect on cell morphology in human A549 cells assessed as decrease in cell number at 20 uM after 24 hrs by phase contrast microscopy; type: functional, cell-based; summary of the method: as §3
[15] = tested on: A549; test: Induction of necrosis in human A549 cells at 20 uM after 48 hrs assessed as increase in LDH release; type: cell-based; conditions: a549, 48 h; summary of the method: as §2
[16] = tested on: A549; test: Effect on cell morphology in human A549 cells assessed as induction of vacuolization at 20 uM after 24 hrs by phase contrast microscopy; type: functional, cell-based; summary of the method: as §3
[17] = tested on: A549; test: Induction of autophagy in human A549 cells assessed as decrease in p62 protein level at 20 uM after 24 hrs by Western blot; type: functional, cell-based; summary of the method: as §1
[18] = tested on: A549; test: Effect on cell morphology in human A549 cells assessed as decrease in cell number at 20 uM after 48 hrs by phase contrast microscopy; type: functional, cell-based; summary of the method: as §3

CC(C)(C)c1ccc(Cn2nc(-c3ccccc3)cc2C(=O)NN[C@@H]2OC[C@@H](O)[C@H](O)[C@H]2O)cc1
Activity [1]: inactive
Activity [2]: Non-toxic
Activity [3]: Active
Activity [4]: Active
Activity [5]: Active
Activity [6]: Active
Activity [7]: Active
IC50 [8]: 15.2 µM
Activity [9]: Active

CC(C)(C)c1ccc(Cn2nc(-c3ccc(Cl)cc3)cc2C(=O)NN[C@@H]2O[C@H](CO)[C@@H](O)[C@H](O)[C@H]2O)cc1
Activity [1]: inactive
Activity [2]: Non-toxic
Activity [3]: Active
Activity [4]: Active
Activity [5]: Active
Activity [6]: Active
Activity [7]: Active
IC50 [8]: 26.6 µM
Activity [9]: Active

O=C(NN[C@@H]1O[C@H](CO)[C@@H](O)[C@H](O)[C@H]1O)c1cc(-c2ccc(Cl)cc2)nn1Cc1ccccc1
Activity [2]: Non-toxic
IC50 [8]: 31.8 µM

COc1ccc(-c2cc(C(=O)NN[C@@H]3O[C@H](CO)[C@@H](O)[C@H](O)[C@H]3O)n(Cc3ccc(C(C)(C)C)cc3)n2)cc1
Activity [2]: Non-toxic
Activity [10]: Active
IC50 [8]: 38.9 µM

O=C(NN[C@@H]1O[C@H](CO)[C@@H](O)[C@H](O)[C@H]1O)c1cc(-c2ccc(Cl)cc2)nn1Cc1ccc(Cl)nc1
Activity [2]: Non-toxic
Activity [10]: Active
IC50 [8]: 35 µM

CC(C)(C)c1ccc(Cn2nc(-c3ccccc3)cc2C(=O)NN[C@@H]2O[C@H](CO)[C@@H](O)[C@H](O)[C@H]2O)cc1
Activity [1]: inactive
Activity [2]: Non-toxic
Activity [3]: Active
Activity [4]: Active
Activity [5]: Active
Activity [6]: Active
Activity [7]: Active
IC50 [8]: 21.6 µM
Activity [9]: Active

CC(C)(C)c1ccc(Cn2nc(-c3ccc(Cl)cc3)cc2C(=O)NN[C@@H]2OC[C@@H](O)[C@H](O)[C@H]2O)cc1
Activity [11]: Active
Activity [12]: inactive
Activity [2]: Toxic
Activity [13]: Active
Activity [14]: Active
Activity [15]: Non-toxic
IC50 [8]: 13.9 µM
Activity [16]: Active
Activity [17]: Active
Activity [18]: Active

COc1ccc(-c2cc(C(=O)NN[C@@H]3OC[C@@H](O)[C@H](O)[C@H]3O)n(Cc3ccc(C(C)(C)C)cc3)n2)cc1
Activity [2]: Non-toxic
Activity [10]: Active
IC50 [8]: 24.9 µM
